Sampled rows, rich in hits. Any-hit rate of the full collection: about 1.9%.
M4 ag: human M4 muscarinic receptor agonists, primary screen, CHO-K1 cells, Fluo-8 calcium fluorescence. hit rate 0.14% among 360,000. CHO-K1 hM4/Gqi5; vehicle 0%, full acetylcholine response 100%. activation, % at 3 µM. Muscarinic acetylcholine receptor M4 (Homo sapiens), P08173;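 active = activation above the run mean over all test wells plus 3 SD, cut at about 32% in these data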;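 also: peak over basal fluorescence ratio per well then scaled between controls; 0% = DMSO wells and 100% = acetylcholine at EC100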
Target sequence (P08173 whole entry, looked up): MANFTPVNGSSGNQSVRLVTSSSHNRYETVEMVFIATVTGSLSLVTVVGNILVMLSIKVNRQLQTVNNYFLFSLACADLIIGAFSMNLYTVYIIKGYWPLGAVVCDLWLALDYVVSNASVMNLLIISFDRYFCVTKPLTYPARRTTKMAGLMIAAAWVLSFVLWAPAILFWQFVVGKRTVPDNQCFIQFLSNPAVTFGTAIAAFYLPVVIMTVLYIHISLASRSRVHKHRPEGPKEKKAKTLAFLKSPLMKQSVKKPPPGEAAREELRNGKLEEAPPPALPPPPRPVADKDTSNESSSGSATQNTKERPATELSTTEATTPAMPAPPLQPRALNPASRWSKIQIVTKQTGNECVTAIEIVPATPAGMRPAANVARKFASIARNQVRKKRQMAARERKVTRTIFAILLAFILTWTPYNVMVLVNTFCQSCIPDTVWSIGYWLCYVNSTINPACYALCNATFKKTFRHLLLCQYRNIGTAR
M5 PAM: human M5 muscarinic receptor positive allosteric modulators, primary screen, CHO-K1 cells, Fluo-8 calcium fluorescence; Muscarinic acetylcholine receptor M5 (Homo sapiens), P08912; CHO-K1 hM5, ACh EC20 PAM; 0% = ACh EC20, 100% = ACh EC100; activation, % at 3 µM; hit rate 0.3% among 360,000; AID 624038, 2012;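 active = activation above the run cutoff, the mean activation of all test compounds plus 3 SD, cut at about 18% in these data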
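System – CHO-K1 hM5 cells · Compound – 3 µM, single dose · Incubation – compound preincubation 140 s before EC20 acetylcholine addition · Technique – Fluo-8 calcium fluorescence · Measure – Max/basal fluorescence ratio as % of EC20–EC100 ACh window · Benchmarks – low control EC20 acetylcholine (0%), high control EC100 acetylcholine (100%) · Replication – singlicate, one well per test compound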
CHRM5 agonist: human M5 muscarinic receptor agonists, primary screen, CHO-K1 cells, Fluo-8 calcium fluorescence. Muscarinic acetylcholine receptor M5 (Homo sapiens), P08912. CHO-K1 hM5 cells; 0% DMSO wells, 100% maximal acetylcholine response. activation, % at 3 µM. hit rate 0.19% among 360,000;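 active = activation above the run's mean over test compounds plus 3 SD, cut at about 23% in these data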;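 also: signal is peak over basal fluorescence ratio across the kinetic read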
M4 PAM: human M4 muscarinic receptor positive allosteric modulators, primary screen, CHO-K1 cells, Fluo-8 calcium fluorescence; Muscarinic acetylcholine receptor M4 (Homo sapiens), P08173; CHO-K1 hM4/Gqi5, ACh EC20; 0% = ACh EC20, 100% = maximal ACh; activation, % at 3 µM; hit rate 0.4% among 360,000;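 active = activation above its plate's cutoff, the mean activation of sample wells plus 3 SD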
CHRM5 antagonist: human M5 muscarinic receptor antagonists, primary screen, CHO cells, Fluo-8 calcium fluorescence | hit rate 0.59% among 360,000 | AID 624040, 2012 | CHO-hM5 cells, ACh EC80 | inhibition, % at 3 µM;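 active = inhibition above a per-plate cutoff, the mean of that plate's test compounds plus 3 SD, cut at about 27% in these data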;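 also: 0% = acetylcholine EC80 with DMSO and 100% = DMSO without agonist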
M4 antag: human M4 muscarinic receptor antagonists, primary screen, CHO cells, Fluo-8 calcium fluorescence. inhibition, % at 3 µM. hit rate 0.73% among 360,000. CHO-hM4 cells, ACh EC80. Muscarinic acetylcholine receptor M4 (Homo sapiens), P08173;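 active = inhibition above its plate's cutoff, the mean inhibition of sample wells plus 3 SD, cut at about 27% in these data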;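 also: 0% = acetylcholine EC80 with DMSO and 100% = DMSO without agonist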
Numbers without * were called inactive.

SMILES	M4 ag	M5 PAM	CHRM5 agonist	M4 PAM	CHRM5 antagonist	M4 antag
CCOc1ccccc1-c1cc(C(=O)Nc2ccc(C(=O)O)cc2)c2ccccc2n1	1	-3	-4	14*	3	-26
CCCCNc1c(-c2ccc(OC)c(SC(C)CC)c2)nc2cnccn12 (stereo not given)	5	-21	-6	-3	21	-1
Cc1ccsc1C(=O)NCC(C)(C)N1CCOCC1	0	22*	-8	5	-10	1
CC(=O)Nc1cc(-c2ccc(N(C)C)cc2)cn2c(-c3ccc(F)cc3)cnc12	4	-2	7	5	10	0
COCCN1C(=O)COc2ccccc2C1C(=O)Nc1c(C)cccc1C (stereo not given)	0	-3	2	6	-5	-2
Cc1c(C(=O)NCCC2=CCCCC2)oc2ccc(S(=O)(=O)N3CCC4(CC3)OCCO4)cc12	15	-18	1	-22	22	34*
CC(C)(C)NC(=O)CSc1nnc(-c2ccccn2)n1Cc1ccccc1	1	9	0	12	2	5
COC(=O)C1=CN(c2ccc(F)cc2)C(N)=C(C#N)C1c1ccc(-c2ccccc2)cc1 (stereo not given)	1	3	-1	-3	-12	-7
CCOc1ccc(NS(=O)(=O)c2ccc(C(=O)NCc3ccccn3)cc2)cc1	22	-12	32*	-9	4	-2
CCN(CC)CCC#CC1(O)c2ccccc2-c2ccccc21	0	-33	-22	-16	87*	73*
CCCCNC(=O)c1sc(=S)n2c1[nH]c(=O)c1ccc(C(=O)NCCc3ccc(OC)c(OC)c3)cc12	0	25*	2	15	-27	4
S=C(c1ccc(-c2ccc(Cl)cc2Cl)o1)N1CCCCC1	-1	6	-6	-8	-10	5
COc1ccc2sc(C)nc2c1NC(C)=O	0	-2	-2	5	3	-4
CCN(CC)S(=O)(=O)c1ccc(NC(=O)c2cc(-c3cccs3)nc3ccccc23)cc1	6	-10	-1	-2	17	0
C[C@@H]1CN([C@@H](C)CO)C(=O)CCCn2nncc2CO[C@@H]1CN(C)C(=O)CCC(F)(F)F	0	-4	1	0	11	-8
Cc1cc(Cl)ccc1OC(C)C(=O)Nc1ccc(C(=O)Nc2ccccc2C(=O)O)cc1 (stereo not given)	-2	17	2	23*	-11	-11
CCn1c(C)cc(/C=C2\NC(=O)N(Cc3ccc(Cl)cc3)C2=O)c1C	2	0	5	9	-5	31*
Oc1cc2c(cc1O)[C@H]1c3ccc(O)c(O)c3OC[C@@]1(O)C2	0	4	2	0	5	6
Cc1c(O)c(S(=O)(=O)c2ccccc2)c(=O)n(-c2ccccc2)c1-c1ccccc1	1	0	-3	10	4	27*
COC(=O)c1cccc(NC(=O)/C=C/c2ccc3c(c2)OCO3)c1	7	-7	1	-3	8	7
Cc1cc(C(=O)N2CCC2(C)C(=O)NS(=O)(=O)c2cccc(OC(F)F)c2)nn1C (stereo not given)	0	-1	0	2	5	-8
Cc1ccc2c(Cl)c(C(=O)NCC(c3ccco3)N3CCCC3)sc2c1 (stereo not given)	-1	-12	-8	-6	27*	3
O=C(CN1C(=O)COc2ccccc21)c1cccc(Cl)c1	0	-9	-9	-16	4	31*
Cc1ccccc1C(=O)O/N=C(\c1ccccc1)c1ccccn1	3	6	-2	22*	-6	-4
COc1ccc(C2c3c(ncn(CCCO)c3=N)Oc3ccc4ccccc4c32)cc1 (stereo not given)	19	-10	-4	-9	7	0
c1ccc(C(CN2CCCCC2)Oc2ccccn2)cc1 (stereo not given)	3	-39	-11	-17	24	35*
COc1ccccc1NC(=O)CSc1nnc(COc2ccc(Cl)cc2)o1	3	3	1	-4	6	-5
CCCCc1c(-c2ccc(F)cc2)ncn1CCc1ccccc1OC	2	-15	0	-6	-10	1
Fc1ccc(C2=CC(c3ccc(Br)o3)n3ncnc3N2)cc1 (stereo not given)	3	-6	3	-7	0	2
